A selection: hits, their analogues and other compounds. The true share with any hit is near 1%.
FID counter: fluorescent intercalator displacement, NS3 helicase counter-screen | DNA fluorescent intercalator displacement, fluorescence | inhibition, % at 7.9 µM | hit rate 0.17% among 290,000; in the data active means inhibition above about 37%;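 further: 0% = vehicle and 100% = reference compound; higher means more ethidium bromide displaced from hairpin DNA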
PvdQ acylase: P. aeruginosa PvdQ acylase inhibition; purified PvdQ acylase, fluorescence plate reader; inhibition, % at 10 µM; hit rate 0.063% among 340,000; in the data active means inhibition above about 30%, passing the limit was not always enough;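 further: 0% = vehicle neutral wells and 100% = reference inhibitor wells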
VIM-2 inhibitor: inhibitors of Pseudomonas aeruginosa VIM-2 metallo-beta-lactamase; purified VIM-2, nitrocefin hydrolysis, epi-absorbance fluorescence; inhibition, % at 5.6 µM; hit rate 0.89% among 290,000; AID 1527;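 active means inhibition above the mean of all tested compounds plus 3 SD, cutoff set per screening run, cut at about 7.5% in these data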;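 further: red hydrolysis product quenches plate fluorescence so inhibitors raise well fluorescence; 0% = enzyme with DMSO and 100% = DMSO without enzyme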
IMP-1 inhibitor: blocks Pseudomonas aeruginosa IMP-1 metallo-beta-lactamase; purified IMP-1, nitrocefin hydrolysis, epi-absorbance fluorescence; inhibition, % at 5.6 µM; hit rate 0.45% among 290,000; AID 1556;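 active means inhibition above the mean plus 3 SD of all compounds in the same screening run, cut at about 4.5% in these data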;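 further: 0% = IMP-1 with DMSO and 100% = DMSO wells lacking enzyme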
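System – purified recombinant IMP-1 beta-lactamase · Input – IMP-1 dispensed at 0.2 nM · Timing – 15 min preincubation plus 25 min reaction at 25 °C · Signal – Epi-absorbance fluorescence, 480 nm excitation, 530 nm emission · Measure – percent IMP-1 inhibition derived from blank-referenced optical density · Controls – Enzyme-plus-DMSO low control, enzyme-free DMSO high control · Replication – singlicate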
RAD54 inh: inhibitors of human RAD54 branch migration; Q92698; RAD54 Holliday junction branch migration, FAM/BHQ fluorescence; inhibition, % at 10.4 µM; hit rate 0.14% among 360,000;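 active means mean normalized replicate activity at least 40 and at least half of replicates scoring 40 or more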;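 further: 0% = median of neutral control wells and 100% = median of positive control wells; inhibitors cause a drop in the FAM fluorescence signal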
Target sequence (Q92698 whole entry, looked up): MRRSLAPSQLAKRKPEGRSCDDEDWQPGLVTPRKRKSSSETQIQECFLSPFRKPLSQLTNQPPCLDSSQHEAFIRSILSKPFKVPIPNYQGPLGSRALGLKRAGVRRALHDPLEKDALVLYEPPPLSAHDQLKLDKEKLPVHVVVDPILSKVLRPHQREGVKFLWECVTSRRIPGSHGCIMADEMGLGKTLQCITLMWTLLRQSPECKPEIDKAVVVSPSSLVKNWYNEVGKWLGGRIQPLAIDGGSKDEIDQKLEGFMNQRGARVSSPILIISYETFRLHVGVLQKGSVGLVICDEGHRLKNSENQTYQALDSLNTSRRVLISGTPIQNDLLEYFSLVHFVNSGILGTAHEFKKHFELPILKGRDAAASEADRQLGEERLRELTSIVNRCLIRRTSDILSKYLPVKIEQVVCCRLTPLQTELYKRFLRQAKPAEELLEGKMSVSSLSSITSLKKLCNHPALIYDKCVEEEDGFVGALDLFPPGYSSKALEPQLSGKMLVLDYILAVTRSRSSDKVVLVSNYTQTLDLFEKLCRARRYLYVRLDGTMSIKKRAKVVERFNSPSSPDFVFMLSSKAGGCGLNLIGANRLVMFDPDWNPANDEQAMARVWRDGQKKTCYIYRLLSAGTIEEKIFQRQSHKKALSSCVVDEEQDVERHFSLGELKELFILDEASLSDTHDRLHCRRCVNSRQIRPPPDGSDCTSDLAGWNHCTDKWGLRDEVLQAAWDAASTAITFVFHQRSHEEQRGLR
Active calls of the source: *.

Results for Nc1ccc(OCc2ccccc2)cc1[N+](=O)[O-] ?
PvdQ acylase: 36.5*; RAD54 inh: 1.0

Results for O=C(NCCO)Nc1ccc2nc(-c3ccco3)c(-c3ccco3)nc2c1 ?
FID counter: 23.6; VIM-2 inhibitor: 3.9; IMP-1 inhibitor: 6.4*

What do the screens show for `CN(C)c1ccc(/C=C/C(=O)c2ccccc2O)cc1`?
FID counter: -0.9; PvdQ acylase: -10.2; VIM-2 inhibitor: -0.5; IMP-1 inhibitor: 6.0*

What do the screens show for `C=CCn1c(-c2ccoc2)n[nH]c1=S`?
FID counter: 1.7; PvdQ acylase: 10.2; VIM-2 inhibitor: 10.1*; IMP-1 inhibitor: -3.8; RAD54 inh: -0.9

Results for COc1ccc(NC(=O)N[C@H]2C=C[C@H](CC(=O)NC3CCCCC3)O[C@@H]2CO)cc1 ?
RAD54 inh: 7.6

How did Cc1ccc(S(=O)(=O)Nc2ccc3c(c2)C(=O)N([C@@H](C)CO)C[C@@H](C)[C@H](CN(C)C(=O)NC2CCCCC2)OCCCC[C@H](C)O3)cc1 do in these assays?
RAD54 inh: 0.3

What do the screens show for `NS(=O)(=O)c1ccc(NC(=S)NNC(=O)c2ccc(Br)o2)cc1`?
FID counter: -7.2; PvdQ acylase: -5.4; VIM-2 inhibitor: -6.6; IMP-1 inhibitor: 5.2*; RAD54 inh: -4.1

How did Cn1c(Cn2c(C(F)(F)F)nc3ccccc32)nc2ccccc21 do in these assays?
FID counter: 2.5; PvdQ acylase: 0.0; VIM-2 inhibitor: -2.6; IMP-1 inhibitor: -1.6; RAD54 inh: -7.0

Results for Cn1cc(Cl)c(-c2n[nH]c(=S)n2-c2ccc(F)cc2)n1 ?
FID counter: -5.3; PvdQ acylase: -7.6; VIM-2 inhibitor: 11.3*; IMP-1 inhibitor: -1.1

Results for O=C(CCn1c(=O)c2cccn2c2cccnc21)NCc1cccc(Cl)c1 ?
FID counter: -10.5; PvdQ acylase: -8.7; VIM-2 inhibitor: -6.3; IMP-1 inhibitor: 21.5*; RAD54 inh: 1.7

How did C=CCn1c(-c2ccccc2OC)n[nH]c1=S do in these assays?
FID counter: -14.3; PvdQ acylase: -11.4; VIM-2 inhibitor: 9.8*; IMP-1 inhibitor: -1.8

How did NS(=O)(=O)c1ccc(S(=O)(=O)N(Cc2ccccc2F)CC2CCCO2)cc1 (stereo not given) do in these assays?
FID counter: -12.3; PvdQ acylase: -13.4; VIM-2 inhibitor: -0.8; IMP-1 inhibitor: 5.0*; RAD54 inh: -7.3

Results for C[C@@H]1CN([C@H](C)CO)C(=O)c2cc(NC(=O)Nc3ccc(F)cc3)ccc2O[C@@H](C)CCCCO[C@@H]1CN(C)C(=O)c1ccccc1 ?
RAD54 inh: -5.3

How did Cc1ccc(NC(=O)c2c(-c3c(F)cccc3Cl)noc2C)cc1F do in these assays?
FID counter: 0.4; PvdQ acylase: 10.3; VIM-2 inhibitor: 6.6; IMP-1 inhibitor: 41.0*; RAD54 inh: 4.4

How did S=c1[nH]nc(-c2ccco2)n1-c1ccccc1Cl do in these assays?
FID counter: -3.6; PvdQ acylase: -4.2; VIM-2 inhibitor: 16.0*; IMP-1 inhibitor: -2.5

What do the screens show for `O=C1c2cccc3cccc(c23)C(=O)N1CC1CCN(S(=O)(=O)c2ccccc2)CC1`?
PvdQ acylase: 7.5; RAD54 inh: -8.3

How did CN(C)c1ccc(/C=C/c2ccncc2)cc1 do in these assays?
FID counter: 3.1; PvdQ acylase: -16.3; VIM-2 inhibitor: 6.9; IMP-1 inhibitor: 6.3*; RAD54 inh: -19.1

How did COc1ccc2sc(N3C(=O)CC(Cc4cccc(C)c4)C3=O)nc2c1 (stereo not given) do in these assays?
FID counter: -40.7; PvdQ acylase: 7.2; VIM-2 inhibitor: -1.4; IMP-1 inhibitor: -0.6; RAD54 inh: 3.8

What do the screens show for `C[C@@H]1CCCCO[C@H](CN(C)S(=O)(=O)c2ccccc2)[C@@H](C)CN([C@@H](C)CO)C(=O)c2cc(NS(C)(=O)=O)ccc2O1`?
RAD54 inh: 7.9

Results for C[C@@H]1CCCCO[C@H](CN(C)Cc2ccc(Cl)c(Cl)c2)[C@@H](C)CN([C@@H](C)CO)C(=O)c2cc(NC(=O)Cc3ccccc3)ccc2O1 ?
RAD54 inh: -17.3

Results for CC1(C)C(C#N)=C(N)Oc2c1c(=O)oc1ccccc21 ?
FID counter: -5.8; PvdQ acylase: -2.3; VIM-2 inhibitor: 1.4; IMP-1 inhibitor: 4.9*

How did O=c1[nH]c(=O)n(Cc2ccccc2)c2c1CCC2 do in these assays?
FID counter: -1.7; PvdQ acylase: -26.2; VIM-2 inhibitor: 1.0; IMP-1 inhibitor: 5.0*; RAD54 inh: -1.6

What do the screens show for `Cc1ccc(S(=O)(=O)Nc2ccc3c(c2)C(=O)N([C@@H](C)CO)C[C@H](C)[C@@H](CN(C)C(=O)NC(C)C)O3)cc1`?
RAD54 inh: -4.2

How did Cc1ccc(S(=O)(=O)N[C@@H]2CC[C@@H](CCn3cc(-c4ccccc4F)nn3)O[C@H]2CO)cc1 do in these assays?
RAD54 inh: 0.8

Results for O=S(=O)(NC1c2cccc3cccc(c23)C1N1CCNCC1)c1ccc(Cl)cc1 (stereo not given) ?
FID counter: 43.2*; PvdQ acylase: -13.3; VIM-2 inhibitor: 1.1; IMP-1 inhibitor: 2.3

What do the screens show for `COc1ccc(Cl)cc1Nc1cc(C)nc2nc(C)nn12`?
FID counter: -6.2; PvdQ acylase: 7.4; VIM-2 inhibitor: 10.0*; IMP-1 inhibitor: -2.5; RAD54 inh: -8.3

What do the screens show for `COc1ccc(-c2cn3cc(C)ccc3n2)cc1OC`?
FID counter: -8.9; PvdQ acylase: -19.3; VIM-2 inhibitor: -3.9; IMP-1 inhibitor: -6.3; RAD54 inh: 19.4

Results for COCCNc1c2c(nc3ccccc13)CCC2 ?
FID counter: 0.9; PvdQ acylase: -8.0; VIM-2 inhibitor: 0.6; IMP-1 inhibitor: -2.0; RAD54 inh: 5.7

How did Cc1ccc(Cn2c(=N)c(C(=O)NC3CCCCC3)cc3c(=O)n4ccccc4nc32)cc1 do in these assays?
FID counter: -2.6; PvdQ acylase: -7.7; VIM-2 inhibitor: 1.8; IMP-1 inhibitor: -2.0; RAD54 inh: 0.7

What do the screens show for `CCn1c2ccc(F)cc2c2nnc(SCCN3CCCCC3)nc21`?
FID counter: 2.1; PvdQ acylase: -17.0; VIM-2 inhibitor: 10.4*; IMP-1 inhibitor: -3.1; RAD54 inh: 33.8

How did Cc1cc(Nc2ccccc2)c2c([N+](=O)[O-])ccc(C)c2n1 do in these assays?
FID counter: 4.0; PvdQ acylase: 0.9; VIM-2 inhibitor: 0.8; IMP-1 inhibitor: -4.8; RAD54 inh: 5.7

What do the screens show for `C[C@H]1CN([C@@H](C)CO)C(=O)CCCn2cc(nn2)CO[C@H]1CN(C)Cc1cccc(C(F)(F)F)c1`?
RAD54 inh: 2.1

How did Clc1cccc(Cl)c1CSc1nnc([C@@H]2CCCN2)o1 do in these assays?
FID counter: -4.2; PvdQ acylase: -17.0; VIM-2 inhibitor: 1.3; IMP-1 inhibitor: 5.0*; RAD54 inh: 1.4

How did COCc1ccc(C(=O)N2CCCC(N(C)CCc3ccc(OC)c(OC)c3)C2)s1 (stereo not given) do in these assays?
FID counter: -1.8; PvdQ acylase: -7.7; VIM-2 inhibitor: -3.4; IMP-1 inhibitor: -1.2; RAD54 inh: 7.7

What do the screens show for `O=C(NCc1cccnc1)C1c2ccccc2C(=O)N1Cc1ccco1` (stereo not given)?
FID counter: -0.3; PvdQ acylase: -0.6; VIM-2 inhibitor: -0.3; IMP-1 inhibitor: 4.6*

Screening data deposited in PubChem by several laboratories.
